Reference: ChEMBL document CHEMBL1157698, “Enhancing the intestinal absorption of molecules containing the polar guanidino functionality: a double-targeted prodrug approach” (J Med Chem, 2010)

T1: Serine hydrolase BPHL (Homo sapiens) (UniProt Q86WA6)
T1 sequence (whole entry): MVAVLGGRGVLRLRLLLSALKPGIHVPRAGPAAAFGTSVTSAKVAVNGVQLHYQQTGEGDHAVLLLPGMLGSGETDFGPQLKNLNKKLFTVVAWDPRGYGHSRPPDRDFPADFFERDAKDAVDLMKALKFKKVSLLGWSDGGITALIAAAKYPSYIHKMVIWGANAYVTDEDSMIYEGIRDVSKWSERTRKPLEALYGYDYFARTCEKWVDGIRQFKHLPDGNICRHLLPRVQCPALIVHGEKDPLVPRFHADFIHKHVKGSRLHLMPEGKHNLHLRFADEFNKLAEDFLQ

T2: Solute carrier family 15 member 1 (Homo sapiens, UniProt P46059)
T2 sequence (P46059 whole entry): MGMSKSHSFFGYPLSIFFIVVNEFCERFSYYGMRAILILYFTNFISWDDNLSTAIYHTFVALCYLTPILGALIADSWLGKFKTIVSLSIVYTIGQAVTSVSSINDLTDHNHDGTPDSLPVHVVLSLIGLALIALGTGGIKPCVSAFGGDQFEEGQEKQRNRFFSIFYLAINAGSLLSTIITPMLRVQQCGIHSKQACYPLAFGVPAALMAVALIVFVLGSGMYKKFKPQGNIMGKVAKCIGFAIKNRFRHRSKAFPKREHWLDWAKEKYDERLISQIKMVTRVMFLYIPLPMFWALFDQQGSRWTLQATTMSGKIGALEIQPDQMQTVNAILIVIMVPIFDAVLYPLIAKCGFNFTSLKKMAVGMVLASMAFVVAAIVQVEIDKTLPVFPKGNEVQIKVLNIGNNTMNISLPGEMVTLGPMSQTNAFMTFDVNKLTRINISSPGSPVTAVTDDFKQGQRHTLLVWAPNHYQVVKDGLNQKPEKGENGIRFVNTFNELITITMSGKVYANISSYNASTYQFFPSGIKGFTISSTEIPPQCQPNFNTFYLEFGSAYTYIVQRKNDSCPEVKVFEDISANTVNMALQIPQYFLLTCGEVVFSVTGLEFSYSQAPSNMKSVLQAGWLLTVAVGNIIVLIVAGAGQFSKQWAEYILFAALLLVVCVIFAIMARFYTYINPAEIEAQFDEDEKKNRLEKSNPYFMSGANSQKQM

B1: Serine hydrolase BPHL (Homo sapiens), Q86WA6 (protein)
chain: T1 sequence (whole entry)

Experiments:
[1] = target: T1, Serine hydrolase BPHL (Homo sapiens); assay: Ratio of Kcat to Km of human recombinant VACVase assessed as hydrolysis
How it was run: (§1)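 Recombinant human VACVase expressed in and purified from E. coli, stored at −80 °C, protein measured by Bio-Rad DC assay against BSA. Run in 50 mM HEPES pH 7.4 at 37 °C with 5 min buffer preincubation, enzyme added, then substrate to start. Michaelis-Menten fit; kcat = Vmax/[enzyme]0 using 28.83 kDa mass, active protein normalized to valacyclovir specific activity. Triplicate.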

[2] = Chemical stability in pH 6 buffer after 2 hrs; type: physicochemical; conditions: pH 6, 2 h
How it was run: (§2)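 Hydrolysis at 37 °C in pH 6.0 uptake buffer (140 mM NaCl, 5.4 mM KCl, 1.8 mM CaCl2, 0.8 mM MgSO4, 5 mM glucose, 25 mM MES) or 10 mM phosphate pH 7.4. Compound added from 200 mM DMSO stock. […] Triplicate, mean ± SEM.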

[3] = Chemical stability assessed as half life of hydrolysis in pH 7.4 buffer; type: physicochemical; conditions: for t1/2: buffer; how it was run: as §2
HeLa [4] = assay: Stability in human HeLa cell homogenate assessed as half life of hydrolysis; type: ADME, cell-based
How it was run: (§3)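 Homogenates from HeLa or Caco-2 cells: NaCl-washed, collected in 10 mM phosphate pH 7.4, sonicated on ice, spun 10,000 rpm 10 min at 4 °C; supernatant adjusted to 500 μg/mL protein. Compound added from 200 mM DMSO stock at 37 °C.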

Caco-2 [5] = assay: Stability in human Caco-2 cell homogenate assessed as half life of hydrolysis; type: ADME, Colon; how it was run: as §3
[6] = target: T2, Solute carrier family 15 member 1; assay: Inhibition of human PEPT1-mediated [3H]Gly-Sar uptake in human HeLa cells; type: cell-based
How it was run: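 HeLa cells grown 5 days, infected with hPEPT1 adenovirus 3 days before assay, washed in pH 6.0 MES uptake buffer. Incubated 30 min at 37 °C with 10 μM Gly-Sar (0.1 μM [3H]) plus test compound at 0.05–5 mM. Cells washed ice-cold, lysed in 0.1% SDS, scintillation counted. IC50 by nonlinear fit; n=4.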

HeLa [7] = assay: Drug uptake in human HeLa cells expressing hPEPT1 after 60 mins; type: ADME, cell-based; conditions: 1 h
How it was run: (§4)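 HeLa cells, with or without hPEPT1 adenovirus infection 3 days before assay, after 5 days' growth. Preincubated 15 min in pH 6.0 MES uptake buffer, then given 1 mM compound for 60 min at 37 °C. Cells washed in ice-cold DPBS, sonicated, TFA-precipitated (final 7%), supernatant read by HPLC and normalized to protein (nmol/mg). Donor solution stability by HPLC. Triplicate, mean ± SEM.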

[8] = Stability in human HeLa cells expressing hPEPT1 after 60 mins; type: ADME, cell-based; conditions: read-out: Stability; how it was run: as §4
HeLa [9] = assay: Drug uptake in human HeLa cells after 60 mins; type: ADME, cell-based; conditions: 1 h; how it was run: as §4
[10] = Stability in human HeLa cells after 60 mins; type: ADME, cell-based; conditions: read-out: Stability; how it was run: as §4
hPEPT1 = assay: Drug uptake in human HeLa cells expressing hPEPT1 after 60 mins relative ro control; type: ADME, cell-based; how it was run: as §4
[11] = Stability in apical side in human Caco-2 cells at 120 mins by permeability study; type: ADME, cell-based; conditions: read-out: Stability
[12] = Chemical stability in pH 7.4 buffer after 2 hrs; type: physicochemical; conditions: pH 7.4, 2 h; how it was run: as §2
HeLa [13] = assay: Stability in human HeLa cell homogenate after 2 hrs; type: ADME, cell-based; how it was run: as §3
Caco-2 [14] = assay: Stability in human Caco-2 cell homogenate after 2 hrs; type: ADME, cell-based; conditions: caco-2, 2 h; how it was run: as §3
[15] = substrate: CC(C)[C@H](N)C(=O)OCCOCn1cnc2c(=O)nc(N)[nH]c21; assay: (§5) Activity of human recombinant VACVase assessed as hydrolysis; how it was run: as §1
[16] = substrate: CC(C)[C@H](N)C(=O)OCc1cccc(NC(=N)N)c1; assay: as §5; how it was run: as §1
[17] = substrate: CC[C@H](C)[C@H](N)C(=O)OCc1cccc(NC(=N)N)c1; assay: as §5; how it was run: as §1
[18] = substrate: N=C(N)Nc1cccc(COC(=O)[C@@H](N)Cc2ccccc2)c1; assay: as §5; how it was run: as §1
[19] = substrate: CC(C)[C@H](N)C(=O)OCCOCn1cnc2c(=O)nc(N)[nH]c21; assay: (§6) Activity of human recombinant VACVase assessed as hydrolysis measured per ug of protein; how it was run: as §1
[20] = substrate: CC(C)[C@H](N)C(=O)OCc1cccc(NC(=N)N)c1; assay: as §6; how it was run: as §1
[21] = substrate: CC[C@H](C)[C@H](N)C(=O)OCc1cccc(NC(=N)N)c1; assay: as §6; how it was run: as §1
[22] = substrate: N=C(N)Nc1cccc(COC(=O)[C@@H](N)Cc2ccccc2)c1; assay: as §6; how it was run: as §1

Molecule | Ratio [1] [mM⁻¹ s⁻¹] | Stability [2] | t1/2 [3] [h] | t1/2 (HeLa [4]) [h] | t1/2 (Caco-2 [5]) [h] | IC50 [6] [µM] | Drug uptake (HeLa [7]) [nmol/mg] | remaining at 1 h [8] [%] | Drug uptake (HeLa [9]) [nmol/mg] | remaining at 1 h [10] [%] | uptake ratio at 1 h (hPEPT1) | remaining at 2 h [11] [%] | further results
CC(C)[C@H](N)C(=O)OCCOCn1cnc2c(=O)nc(N)[nH]c21 | 850 | – | – | – | – | – | – | – | – | – | – | – | –
NC(N)=Nc1cccc(COC(=O)[C@@H](N)Cc2ccccc2)c1 | – | Stable | 4.363 | < 0.083 | < 0.017 | 2330 | 14.8 | 83.8 | 1.7 | 87.2 | 8.8 | 3.9 | –
CC[C@H](C)[C@H](N)C(=O)OCc1cccc(N=C(N)N)c1 | – | Stable | 11.75 | 2.287 | 0.993 | 630 | 27.7 | 98.7 | < 2 | 99 | > 13 | 96.6 | –
N=C(N)Nc1cccc(COC(=O)[C@@H](N)Cc2ccccc2)c1 | 1660 | – | – | – | – | – | – | – | – | – | – | – | –
CC(C)[C@H](N)C(=O)OCCOCn1cnc2c(=O)[nH]c(N)nc21 [VALACYCLOVIR] | – | Stable | – | 2.37 | 0.522 | 1420 | 5.5 | 96.8 | < 0.2 | 99.2 | – | 94.7 | half-life ([3]; pH 7.4 buffer): 8.23 h
N=C(N)Nc1cccc(CO)c1 [[3-(hydroxymethyl)phenyl]guanidine] | – | Stable | – | – | – | > 3000 | 5.5 | – | 3.8 | – | 1.4 | – | Stability [12]: Stable; Stability (HeLa [13]): Stable; Stability (Caco-2 [14]): Stable
CC(C)[C@H](N)C(=O)OCc1cccc(NC(=N)N)c1 | 3370 | Stable | 8.227 | 0.338 | 0.08 | 650 | 50.2 | 96.9 | < 2 | 98 | > 25 | 86.5 | –
CC[C@H](C)[C@H](N)C(=O)OCc1cccc(NC(=N)N)c1 | 1580 | – | – | – | – | – | – | – | – | – | – | – | –
CC(C)[C@@H](N)C(=O)OCc1cccc(NC(=N)N)c1 | – | – | – | – | – | – | – | – | – | – | – | 98.8 | –
B1 | – | – | – | – | – | – | – | – | – | – | – | – | Km [15]: 68 µM; kcat [15]: 58 s⁻¹; Km [16]: 46 µM; kcat [16]: 154 s⁻¹; Km [17]: 9 µM; kcat [17]: 14 s⁻¹; Km [18]: 207 µM; kcat [18]: 345 s⁻¹; Vmax [19]: 120 nmol/min; Vmax [20]: 321 nmol/min/µg; Vmax [21]: 30 nmol/min/µg; Vmax [22]: 718 nmol/min/µg
